From ChEMBL document CHEMBL1147139, “Synthesis and pharmacological evaluation of a selected library of new potential anti-inflammatory agents bearing the gamma-hydroxybutenolide scaffold: a new class of inhibitors of prostanoid production through the selective modulation of microsomal prostaglandin E synthase-1 expression” (J Med Chem, 2007) come the findings set out here.

The source made the active and inactive calls. No cut-off for these calls is given here. Residues, ends and D or L forms follow the SMILES beside them. *: point of attachment. Cbz = O=C(OCc1ccccc1)*

What is called inhibition is the percentage by which the read-out fell short of the control. Low values mean a response near the control, high ones a response far below the control. Broadly, the IC50 is the concentration that inhibits the measured activity by half. Read a low IC50 as greater potency.

Assay [1] deals with Acidic phospholipase A2 2 (Naja naja) (UniProt P15445). The assay can be described thus: Inhibition of Naja naja venom sPLA2 at 10 uM. A digest of the protocol:
(§1)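 Radiometric sPLA2 assay on [3H]oleate-labeled, autoclaved E. coli CECT 101 membranes. Enzyme in 100 mM Tris-HCl/1 mM CaCl2, pH 7.5, preincubated 5 min at 37 °C with compound (10 µM) or vehicle. Then 15 min with labeled membranes, stopped with ice-cold BSA (0.07% w/v final). Supernatant radioactivity counted after centrifugation; % inhibition, mean ± SEM, n = 6.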

For assay [2], the target named is Phospholipase A2, major isoenzyme (Sus scrofa) (UniProt P00592). The assay can be described thus: Inhibition of pig sPLA2 at 10 uM. A digest of the protocol:
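sPLA2 (human recombinant synovial group IIA; porcine pancreatic group IB) in 100 mM Tris-HCl/1 mM CaCl2, pH 7.5, preincubated 5 min at 37 °C with compound (10 µM) or vehicle. 15 min incubation with [3H]oleate-labelled autoclaved E. coli membranes as substrate. Stopped with ice-cold BSA (0.07% final), centrifuged, supernatant radioactivity counted. Mean ± SEM, n = 6.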

Assay [3] deals with T1, Phospholipase A2 (Apis mellifera) (UniProt P00630).
T1 sequence (whole entry): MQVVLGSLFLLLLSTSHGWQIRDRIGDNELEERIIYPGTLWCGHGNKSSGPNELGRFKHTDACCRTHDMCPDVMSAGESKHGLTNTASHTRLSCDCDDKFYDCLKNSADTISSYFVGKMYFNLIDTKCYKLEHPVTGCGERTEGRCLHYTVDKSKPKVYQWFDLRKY
Briefly: Inhibition of bee venom sPLA2 at 10 uM. A digest of the protocol:
as §1

Assay [4] relates to RAW264.7. Briefly: Inhibition of NF-kappaB DNA binding in LPS-stimulated mouse RAW264.7 cells. The format is cell-based. The gist of the method: (§2)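 EMSA: RAW 264.7 cells (1.5 × 10^6/well) preincubated 30 min with compound, then LPS (1 µg/mL) for 1 h. Nuclear extracts (6 µg) incubated on ice for 15 min with 32P-end-labelled consensus NF-κB oligonucleotide and poly(dI-dC), pH 8.0. Complexes resolved on native 6% PAGE and detected by autoradiography. Two independent experiments.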

Assay [5] deals with RAW264.7. The assay can be described thus: Inhibition of NF-kappaB DNA binding in LPS-stimulated mouse RAW264.7 cells at 10 uM. It is filed as cell-based. The gist of the method:
as §2

The subject of assay [6] is RAW264.7. Briefly: Inhibition of PGE2 production in LPS-stimulated mouse RAW264.7 cells at 1 uM after 18 hrs. The format is functional. A digest of the protocol:
(§3)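 RAW 264.7 macrophages (1.5 × 10^6 cells/mL) co-incubated with E. coli 0111:B4 LPS (1 µg/mL) and compound or vehicle at 37 °C (induction phase). PGE2 in supernatants measured by radioimmunoassay; MTT reduction checked cytotoxicity. Mean ± SEM, n = 6; IC50 from at least four concentrations.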

The subject of assay [7] is RAW264.7. Briefly: Inhibition of PGE2 production in LPS-stimulated mouse RAW264.7 cells at 10 uM after 18 hrs. It is filed as functional. A digest of the protocol: as §3
The test system of assay [8] is RAW264.7. The assay can be described thus: Inhibition of PGE2 production in LPS-stimulated mouse RAW264.7 cells at 1 uM after 2 hrs. It is filed as functional. The gist of the method: (§4)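 Post-induction phase: RAW264.7 cells that had already expressed COX-2 and mPGES-1 after LPS stimulation were given compound for 2 h in fresh medium supplemented with arachidonic acid. PGE2 in supernatants was quantified by radioimmunoassay. Mean ± SEM, n = 6.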

Assay [9] relates to RAW264.7. The assay can be described thus: Inhibition of PGE2 production in LPS-stimulated mouse RAW264.7 cells at 10 uM after 2 hrs. It is filed as functional. The gist of the method:
as §4

Assay [10] concerns RAW264.7. The assay can be described thus: Inhibition of mPGES1 expression in LPS-stimulated mouse RAW264.7 cells after 2 hrs by Western blot analysis. The format is functional, cell-based. On the technique in general: A western blot detects proteins with antibodies after separation by electrophoresis.
The test system of a further assay is THP-1. Briefly: Inhibition of COX2 expression in LPS-stimulated human THP1 cells at 1 uM by Western blot analysis. It is filed as functional, cell-based. A digest of the protocol: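 THP-1 human monocytic cells (1 × 10^6 cells/mL, RPMI with 10% FBS) incubated 18 h with LPS (1 µg/mL) plus compound. Lysates taken, total fraction (30 µg protein) run on SDS-15% PAGE, then blotted with polyclonal anti-COX-2 (1/200), peroxidase secondary and chemiluminescence detection.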

Assay [11] is filed under the species Mus musculus. Briefly: Decrease of mPGES1 expression in zymosan-stimulated Swiss mouse air pouch model after 24 hrs. The format is functional, organism-based. The gist of the method: (§5)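 Female Swiss mice (25-30 g) air pouch; six days after initial air injection, 1 mL of 1% (w/v) zymosan in saline injected into pouch, compound given intrapouch at the same time. Exudate collected after 24 h; cell pellets analysed by Western blot for COX-2, mPGES-1 and β-actin. Densitometry expressed as percentage of zymosan control band intensity.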

For assay [12], the system named is RAW264.7. Briefly: Inhibition of PGE2 production in LPS-stimulated mouse RAW264.7 cells after 18 hrs. It is filed as functional, cell-based. To be noted: RAW264.7, 18 h. The gist of the method: as §3
The subject of assay [13] is RAW264.7. The assay can be described thus: Inhibition of COX2 expression in LPS-stimulated mouse RAW264.7 cells after 2 hrs by Western blot analysis. The format is functional, cell-based.
The species entered for assay [14] is Mus musculus. Briefly: Inhibition of COX2 expression in zymosan-stimulated Swiss mouse air pouch model after 24 hrs. The format is functional, organism-based. The gist of the method: as §5
The test system of assay [15] is RAW264.7. The assay can be described thus: Inhibition of NF-kappaB DNA binding in LPS-stimulated mouse RAW264.7 cells at 1 uM. It is filed as cell-based. The gist of the method: as §2

Chain of Acidic phospholipase A2 2 (Naja naja) (P15445 whole entry): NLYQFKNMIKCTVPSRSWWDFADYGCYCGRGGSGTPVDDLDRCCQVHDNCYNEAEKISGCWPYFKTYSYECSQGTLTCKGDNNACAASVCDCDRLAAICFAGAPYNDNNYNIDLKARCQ
Chain of Phospholipase A2, major isoenzyme (Sus scrofa) (P00592 23-146 limits assumed): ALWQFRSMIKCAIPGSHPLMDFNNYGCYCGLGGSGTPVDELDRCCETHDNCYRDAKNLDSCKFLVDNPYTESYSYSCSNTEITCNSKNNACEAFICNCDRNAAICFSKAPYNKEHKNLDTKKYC

For the compound `O=C1OC(O)C(c2ccc3ccccc3c2)=C1Br` (stereo not drawn), the inhibition in assay [1] is 9.2%; in assay [2], 27.7%; in assay [3], 14.7%.
With `CCc1c(CC(N)=O)c2cc(OCCCP(=O)(O)O)ccc2n1Cc1ccccc1`, the inhibition in assay [1] worked out at 2.7%; in [2] it was 6.8%; in [3], 0%. Further, the outcome in the assay with RAW264.7 [4] was inactive.
On to `O=C1OC(O)C(c2ccc3ccccc3c2)=C1c1ccc2ccccc2c1` (stereo not drawn), for which the inhibition in assay [1] is 9.1%; in [2] it was 22.5%; in assay [3] it was 25.2%.
With `CCCCc1ccc(C2=C(Br)C(=O)OC2O)cc1` (stereo not drawn), the inhibition in assay [1] is 26%; in assay [2] it was 35.1%; in [3], 32.9%.
With `CC(C)C[C@@H](C=O)NC(=O)[C@H](CC(C)C)NC(=O)[C@H](CC(C)C)NC(=O)OCc1ccccc1` (Cbz-Leu-Leu-Leu-aldehyde), the result in the assay with RAW264.7 [5] was Active.
Take `O=C1OC(O)C(c2cc3ccccc3s2)=C1Br` (stereo not drawn): the inhibition amounted to 3.4% in [1], 18.7% in assay [2] and 0% in assay [3]. Further, the Activity in the assay on RAW264.7 [6] was 10.7 ng/mL; in the assay with RAW264.7 [7] it was 6.7 ng/mL; with RAW264.7 [8], 0.23 ng/mL; in the assay with RAW264.7 [9] it was 0.22 ng/mL; with RAW264.7 [10] it was “Dose-dependent effect”; in the assay with RAW264.7 [4], “Dose-dependent effect”. The result in the assay on THP-1 and with RAW264.7 [13] was inactive. The result in the assay filed under Mus musculus [11] was Active. For the same compound, the IC50 in the assay on RAW264.7 [12] amounted to 1.8 µM.
In the assay with RAW264.7 [9], `CS(=O)(=O)Nc1ccc([N+](=O)[O-])cc1OC1CCCCC1` [NS-398] showed an Activity of 0.07 ng/mL.
As to `O=C1OC(O)C(c2cccc3c2Sc2ccccc2S3)=C1Br` (stereo not drawn), the values for the inhibition in assay [1], in assay [2] and in [3] were 1.5%, 0% and 0%, respectively.
Consider `O=C1OC(O)C(c2ccc(Oc3ccccc3)cc2)=C1Br` (stereo not drawn), for which the inhibition in [1] was found to be 1%; in [2] it was 7.8%; in assay [3], 2.1%.
The matching figures for `O=C1OC(O)C(c2csc3ccccc23)=C1Br` (stereo not drawn): 15.4%, 33.5% and 9.8%.
For `O=C1OC(O)C(c2cccc3c2oc2ccccc23)=C1Br` (stereo not drawn), the values for the inhibition in [1], in assay [2] and in assay [3] were 0%, 38.6% and 20.4%, respectively.
The matching figures for `O=C1OC(O)C(c2ccc(-c3ccccc3)cc2)=C1Br` (stereo not drawn): 7.5%, 26% and 14.4%.
Consider `C[C@@H]1C[C@H]2[C@@H]3CCC4=CC(=O)C=C[C@]4(C)[C@@]3(F)[C@@H](O)C[C@]2(C)[C@@]1(O)C(=O)CO` [DEXAMETHASONE], for which the values for the Activity in the assay on RAW264.7 [6] and with RAW264.7 [8] were 3.4 ng/mL and 0.21 ng/mL, respectively. Besides, the result with RAW264.7 [10], in the assay listed under Mus musculus [11], in the assay filed under Mus musculus [14] and in the assay on RAW264.7 [13] was Active.
As for `O=C1OC(O)C(c2cccc3ccccc23)=C1Br` (stereo not drawn), the values for the inhibition in assay [1], in [2] and in [3] were 8.6%, 13.7% and 0%, respectively.
Consider `CC(=O)O[C@@H]1O[C@@H](C2=CC(=O)OC2O)C[C@@H]2[C@@H]1CC[C@H]1[C@@]2(C)CC[C@H]2C(C)(C)CCC[C@]12C` (stereo partly drawn) [PETROSASPONGIOLIDE M], for which the inhibition in assay [1] turned out to be 5.4%; in [2], 11.4%; in assay [3] it was 60.8%. In addition, the Activity worked out at 7.3 ng/mL in the assay on RAW264.7 [6] and 0.22 ng/mL in the assay with RAW264.7 [8]. In the assay with RAW264.7 [15], the outcome was Active.
